What was measured:
[1] = target: Serine/threonine-protein kinase TBK1 (Homo sapiens) (UniProt Q9UHD2); assay: Inhibition of TBK1 (unknown origin) at 250 nM by radioactive filter-binding assay
How it was run: (§1)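 Panel profiling of one compound against 50 kinases, carried out in duplicate at the International Centre for Protein Kinase Profiling. Radioactive filter-binding format.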

[2] = target: Serine/threonine-protein kinase PAK 4 (Homo sapiens) (UniProt O96013); assay: Inhibition of PAK4 (unknown origin) at 250 nM by radioactive filter-binding assay; how it was run: as §1
[3] = target: Vascular endothelial growth factor receptor (Homo sapiens) (UniProt P17948+P35916+P35968); assay: Inhibition of VEGFR (unknown origin) at 250 nM by radioactive filter-binding assay; type: protein assay; how it was run: as §1
[4] = target: Insulin-like growth factor 1 receptor (Homo sapiens) (UniProt P08069); assay: Inhibition of IGF1R (unknown origin) at 250 nM by radioactive filter-binding assay; how it was run: as §1
[5] = target: Mitogen-activated protein kinase kinase kinase 11 (Homo sapiens) (UniProt Q16584); assay: Inhibition of MLK3 (unknown origin) at 250 nM by radioactive filter-binding assay; how it was run: as §1
[6] = target: T1, Serine/threonine-protein kinase ULK2 (Homo sapiens, UniProt Q8IYT8); assay: Inhibition of SUMO-tagged ULK2 (unknown origin) kinase domain expressed in KRX cells using [32P]-gamma-ATP and myelin basic protein substrate incubated for 7 mins; type: single protein
T1 sequence (Q8IYT8 whole entry): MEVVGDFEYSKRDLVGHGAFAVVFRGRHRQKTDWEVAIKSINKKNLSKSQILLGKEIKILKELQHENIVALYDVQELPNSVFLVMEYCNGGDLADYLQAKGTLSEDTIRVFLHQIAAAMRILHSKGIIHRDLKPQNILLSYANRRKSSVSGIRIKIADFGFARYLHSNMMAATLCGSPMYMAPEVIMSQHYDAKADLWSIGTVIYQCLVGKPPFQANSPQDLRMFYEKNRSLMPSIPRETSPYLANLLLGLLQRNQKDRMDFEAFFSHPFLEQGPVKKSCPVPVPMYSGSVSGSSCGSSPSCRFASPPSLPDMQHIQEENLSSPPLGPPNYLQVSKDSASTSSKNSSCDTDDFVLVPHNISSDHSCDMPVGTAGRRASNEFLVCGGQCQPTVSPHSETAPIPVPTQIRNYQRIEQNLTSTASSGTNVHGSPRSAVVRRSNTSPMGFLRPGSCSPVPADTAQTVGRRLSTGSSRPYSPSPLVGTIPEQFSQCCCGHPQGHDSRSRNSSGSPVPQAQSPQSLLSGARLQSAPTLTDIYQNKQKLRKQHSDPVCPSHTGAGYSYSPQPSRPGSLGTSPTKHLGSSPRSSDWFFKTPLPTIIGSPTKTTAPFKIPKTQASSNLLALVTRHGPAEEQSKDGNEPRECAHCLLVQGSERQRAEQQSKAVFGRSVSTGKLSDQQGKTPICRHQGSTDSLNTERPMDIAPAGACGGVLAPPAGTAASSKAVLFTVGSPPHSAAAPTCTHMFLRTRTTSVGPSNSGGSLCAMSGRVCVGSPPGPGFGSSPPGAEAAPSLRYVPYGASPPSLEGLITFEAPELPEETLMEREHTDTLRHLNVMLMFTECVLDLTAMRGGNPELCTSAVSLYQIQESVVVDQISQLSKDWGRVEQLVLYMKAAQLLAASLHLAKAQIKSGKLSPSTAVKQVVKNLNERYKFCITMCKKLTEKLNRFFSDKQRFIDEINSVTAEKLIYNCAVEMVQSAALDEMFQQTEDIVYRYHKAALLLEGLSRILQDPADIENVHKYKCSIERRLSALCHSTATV
How it was run: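 Enzyme at 5 nM with 50 µM cold ATP, 0.05 µCi/µl 32P-γ-ATP and 20 µM myelin basic protein as substrate. Reactions were spotted onto nitrocellulose, washed three times in 1% phosphoric acid, dried and imaged by phosphorimager. IC50 from curve fitting; duplicate.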

[7] = target: T2, 3-phosphoinositide-dependent protein kinase 1 (Homo sapiens, UniProt O15530); assay: Inhibition of recombinant PDK1 (unknown origin) using PDK1tide substrate incubated for 7 mins
T2 sequence (O15530 whole entry): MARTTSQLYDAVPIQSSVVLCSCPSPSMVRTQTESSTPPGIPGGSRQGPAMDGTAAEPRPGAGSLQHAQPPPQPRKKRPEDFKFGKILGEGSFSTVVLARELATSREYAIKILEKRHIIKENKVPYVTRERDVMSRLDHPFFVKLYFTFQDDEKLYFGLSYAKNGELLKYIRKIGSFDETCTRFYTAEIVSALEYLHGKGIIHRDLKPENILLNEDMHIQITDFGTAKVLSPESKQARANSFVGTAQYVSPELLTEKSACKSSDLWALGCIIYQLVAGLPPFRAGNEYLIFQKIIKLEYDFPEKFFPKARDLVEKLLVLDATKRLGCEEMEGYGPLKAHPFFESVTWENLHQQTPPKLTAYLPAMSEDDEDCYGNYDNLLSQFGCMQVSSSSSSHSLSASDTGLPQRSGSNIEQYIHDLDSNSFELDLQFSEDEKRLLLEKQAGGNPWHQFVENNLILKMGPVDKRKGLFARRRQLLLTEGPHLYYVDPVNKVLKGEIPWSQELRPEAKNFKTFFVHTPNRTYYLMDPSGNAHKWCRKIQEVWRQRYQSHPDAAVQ
How it was run: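 Recombinant PDK1 at 5 nM with 50 µM synthetic PDK1tide in 50 mM HEPES pH 7.5, 10 mM MgCl2, 1 mg/ml BSA, 0.02% Triton-X and 50 µM DTT. Stopped after 7 min by spotting onto nitrocellulose, washed three times in 1% phosphoric acid and phosphorimaged. IC50 from curve fitting; duplicate.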

[8] = target: AMP-activated protein kinase, AMPK (Homo sapiens) (UniProt P54646+O43741+P54619+Q9UGJ0+Q9Y478+Q13131+Q9UGI9); assay: Inhibition of AMPK (unknown origin) at 250 nM by radioactive filter-binding assay; type: protein-complex assay; how it was run: as §1
[9] = target: Casein kinase I isoform delta (Homo sapiens) (UniProt P48730); assay: Inhibition of CK1delta (unknown origin) at 250 nM by radioactive filter-binding assay; how it was run: as §1
Homo sapiens = organism: Homo sapiens; assay: Inhibition of Aurora (unknown origin) at 250 nM by radioactive filter-binding assay; how it was run: as §1
[10] = target: Mitogen-activated protein kinase kinase kinase 7 (Homo sapiens) (UniProt O43318); assay: Inhibition of TAK1 (unknown origin) at 250 nM by radioactive filter-binding assay; how it was run: as §1
[11] = target: Calcium/calmodulin-dependent protein kinase type 1 (Homo sapiens) (UniProt Q14012); assay: Inhibition of CAMK1 (unknown origin) at 250 nM by radioactive filter-binding assay; how it was run: as §1
[12] = target: Ribosomal protein S6 kinase alpha-1 (Homo sapiens) (UniProt Q15418); assay: Inhibition of RSK1 (unknown origin) at 2 uM by radioactive filter-binding assay; how it was run: as §1
[13] = target: Dual specificity mitogen-activated protein kinase kinase 1 (Homo sapiens) (UniProt Q02750); assay: Inhibition of MKK1 (unknown origin) at 2 uM by radioactive filter-binding assay; how it was run: as §1
[14] = target: High affinity nerve growth factor receptor (Homo sapiens) (UniProt P04629); assay: Inhibition of TRKA (unknown origin) at 2 uM by radioactive filter-binding assay; how it was run: as §1
Sequence of High affinity nerve growth factor receptor (Homo sapiens) (P04629 33-796 limits assumed): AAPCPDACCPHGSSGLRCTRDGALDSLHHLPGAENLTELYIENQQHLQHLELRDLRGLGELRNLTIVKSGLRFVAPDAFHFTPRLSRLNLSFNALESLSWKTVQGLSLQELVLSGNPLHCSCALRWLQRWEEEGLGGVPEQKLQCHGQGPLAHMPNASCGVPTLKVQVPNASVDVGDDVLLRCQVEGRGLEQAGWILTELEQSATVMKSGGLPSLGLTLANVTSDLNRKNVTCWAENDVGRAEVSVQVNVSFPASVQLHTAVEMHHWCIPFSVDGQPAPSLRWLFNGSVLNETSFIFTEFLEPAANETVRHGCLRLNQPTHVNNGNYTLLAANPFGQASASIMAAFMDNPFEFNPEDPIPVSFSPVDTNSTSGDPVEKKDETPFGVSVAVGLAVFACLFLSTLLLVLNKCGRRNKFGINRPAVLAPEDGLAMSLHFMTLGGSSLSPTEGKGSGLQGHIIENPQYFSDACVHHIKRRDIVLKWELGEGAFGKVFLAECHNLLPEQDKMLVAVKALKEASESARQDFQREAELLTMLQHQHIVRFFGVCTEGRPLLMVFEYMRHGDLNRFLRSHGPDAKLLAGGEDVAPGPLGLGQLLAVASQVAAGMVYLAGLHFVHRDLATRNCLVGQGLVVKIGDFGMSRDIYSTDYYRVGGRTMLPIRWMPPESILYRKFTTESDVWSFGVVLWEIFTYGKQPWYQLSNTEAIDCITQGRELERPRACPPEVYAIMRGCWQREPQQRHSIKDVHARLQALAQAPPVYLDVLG

Sequence of Ribosomal protein S6 kinase alpha-1 (Homo sapiens) (Q15418 whole entry): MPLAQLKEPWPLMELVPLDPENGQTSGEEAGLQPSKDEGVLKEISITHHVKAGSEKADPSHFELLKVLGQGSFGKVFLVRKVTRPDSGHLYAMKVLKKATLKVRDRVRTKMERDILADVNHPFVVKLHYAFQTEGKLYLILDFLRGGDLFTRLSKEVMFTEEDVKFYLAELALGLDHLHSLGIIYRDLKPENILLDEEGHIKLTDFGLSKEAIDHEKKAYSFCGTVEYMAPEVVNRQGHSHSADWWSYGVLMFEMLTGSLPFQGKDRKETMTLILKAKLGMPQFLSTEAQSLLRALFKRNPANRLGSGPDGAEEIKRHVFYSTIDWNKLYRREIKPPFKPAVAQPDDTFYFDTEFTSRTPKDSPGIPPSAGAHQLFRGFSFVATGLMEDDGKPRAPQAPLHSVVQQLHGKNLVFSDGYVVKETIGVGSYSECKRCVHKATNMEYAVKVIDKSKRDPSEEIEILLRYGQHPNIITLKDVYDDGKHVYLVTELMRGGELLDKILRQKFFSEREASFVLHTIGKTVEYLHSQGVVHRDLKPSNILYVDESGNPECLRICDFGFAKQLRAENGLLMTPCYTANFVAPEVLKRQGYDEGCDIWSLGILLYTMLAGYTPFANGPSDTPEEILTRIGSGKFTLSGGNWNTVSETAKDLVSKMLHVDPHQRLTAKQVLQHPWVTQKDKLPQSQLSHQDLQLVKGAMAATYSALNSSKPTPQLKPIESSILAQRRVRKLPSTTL
Sequence of Serine/threonine-protein kinase PAK 4 (Homo sapiens) (O96013 whole entry, looked up): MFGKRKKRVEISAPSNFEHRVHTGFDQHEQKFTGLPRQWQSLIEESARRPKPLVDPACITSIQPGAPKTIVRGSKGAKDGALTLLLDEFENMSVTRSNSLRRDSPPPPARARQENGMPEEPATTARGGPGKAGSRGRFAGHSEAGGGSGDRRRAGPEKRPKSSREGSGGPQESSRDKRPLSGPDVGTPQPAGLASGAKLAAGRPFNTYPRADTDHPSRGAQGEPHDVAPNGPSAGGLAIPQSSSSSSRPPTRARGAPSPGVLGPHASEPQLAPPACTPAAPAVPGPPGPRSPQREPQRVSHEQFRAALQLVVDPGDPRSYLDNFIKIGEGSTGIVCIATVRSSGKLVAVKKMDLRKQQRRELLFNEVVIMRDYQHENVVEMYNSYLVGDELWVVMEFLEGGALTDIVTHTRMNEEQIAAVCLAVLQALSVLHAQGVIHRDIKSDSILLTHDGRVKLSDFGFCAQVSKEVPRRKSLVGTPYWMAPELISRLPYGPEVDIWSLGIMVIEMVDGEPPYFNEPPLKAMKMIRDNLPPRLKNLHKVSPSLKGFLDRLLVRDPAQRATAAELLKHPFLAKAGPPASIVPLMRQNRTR
Sequence of Calcium/calmodulin-dependent protein kinase type 1 (Homo sapiens) (Q14012 whole entry, looked up): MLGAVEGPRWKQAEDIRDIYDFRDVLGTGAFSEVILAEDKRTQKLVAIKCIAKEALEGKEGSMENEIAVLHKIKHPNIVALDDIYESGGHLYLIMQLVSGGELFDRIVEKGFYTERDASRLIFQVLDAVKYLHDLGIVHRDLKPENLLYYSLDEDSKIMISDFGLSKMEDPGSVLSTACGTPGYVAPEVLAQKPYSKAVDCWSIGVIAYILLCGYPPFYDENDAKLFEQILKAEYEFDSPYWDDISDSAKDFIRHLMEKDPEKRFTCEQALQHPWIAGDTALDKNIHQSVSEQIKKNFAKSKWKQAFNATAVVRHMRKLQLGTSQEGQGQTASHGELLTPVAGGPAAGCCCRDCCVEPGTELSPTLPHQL
Sequence of Serine/threonine-protein kinase TBK1 (Homo sapiens) (Q9UHD2 whole entry): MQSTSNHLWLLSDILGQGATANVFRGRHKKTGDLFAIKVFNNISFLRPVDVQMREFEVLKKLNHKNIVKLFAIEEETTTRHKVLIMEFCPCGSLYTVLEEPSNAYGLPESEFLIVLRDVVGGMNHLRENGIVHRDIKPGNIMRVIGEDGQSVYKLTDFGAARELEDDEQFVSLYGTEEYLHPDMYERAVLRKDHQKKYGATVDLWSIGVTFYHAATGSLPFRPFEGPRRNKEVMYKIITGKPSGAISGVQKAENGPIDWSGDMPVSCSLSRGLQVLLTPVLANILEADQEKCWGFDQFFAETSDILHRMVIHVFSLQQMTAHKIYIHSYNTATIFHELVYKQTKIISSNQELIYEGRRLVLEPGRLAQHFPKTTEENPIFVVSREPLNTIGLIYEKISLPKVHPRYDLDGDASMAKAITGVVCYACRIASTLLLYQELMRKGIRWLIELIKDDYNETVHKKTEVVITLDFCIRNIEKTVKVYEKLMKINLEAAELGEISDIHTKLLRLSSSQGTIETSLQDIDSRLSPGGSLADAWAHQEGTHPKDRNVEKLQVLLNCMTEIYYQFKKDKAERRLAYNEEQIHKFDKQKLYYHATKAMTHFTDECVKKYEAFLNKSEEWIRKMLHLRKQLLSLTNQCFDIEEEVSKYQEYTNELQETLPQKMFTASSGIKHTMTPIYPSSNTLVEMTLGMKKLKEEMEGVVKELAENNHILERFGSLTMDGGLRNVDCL
Sequence of Mitogen-activated protein kinase kinase kinase 11 (Homo sapiens) (Q16584 whole entry, looked up, the tested form may be a part): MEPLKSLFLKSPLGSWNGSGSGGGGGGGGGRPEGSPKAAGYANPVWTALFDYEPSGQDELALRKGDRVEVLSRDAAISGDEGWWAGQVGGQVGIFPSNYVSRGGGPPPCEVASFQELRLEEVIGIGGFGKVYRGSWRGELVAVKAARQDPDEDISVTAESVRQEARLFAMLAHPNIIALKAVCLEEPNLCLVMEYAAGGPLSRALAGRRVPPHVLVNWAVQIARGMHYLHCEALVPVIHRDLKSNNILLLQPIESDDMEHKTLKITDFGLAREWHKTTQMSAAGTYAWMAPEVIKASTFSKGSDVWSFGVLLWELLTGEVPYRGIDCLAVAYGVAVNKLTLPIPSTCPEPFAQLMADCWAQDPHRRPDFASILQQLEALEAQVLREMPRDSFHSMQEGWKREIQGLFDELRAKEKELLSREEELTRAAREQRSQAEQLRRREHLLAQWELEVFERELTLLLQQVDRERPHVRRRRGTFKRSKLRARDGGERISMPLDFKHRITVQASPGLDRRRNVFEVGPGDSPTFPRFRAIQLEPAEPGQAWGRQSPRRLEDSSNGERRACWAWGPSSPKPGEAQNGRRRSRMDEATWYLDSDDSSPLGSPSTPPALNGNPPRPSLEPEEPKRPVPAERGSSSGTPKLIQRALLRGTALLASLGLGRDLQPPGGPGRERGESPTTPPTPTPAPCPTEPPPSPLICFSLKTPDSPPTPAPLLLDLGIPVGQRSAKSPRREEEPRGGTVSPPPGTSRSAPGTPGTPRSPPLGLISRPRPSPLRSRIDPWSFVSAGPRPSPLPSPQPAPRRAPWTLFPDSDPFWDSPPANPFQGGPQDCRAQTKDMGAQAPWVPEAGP
Sequence of Mitogen-activated protein kinase kinase kinase 7 (Homo sapiens) (O43318 whole entry): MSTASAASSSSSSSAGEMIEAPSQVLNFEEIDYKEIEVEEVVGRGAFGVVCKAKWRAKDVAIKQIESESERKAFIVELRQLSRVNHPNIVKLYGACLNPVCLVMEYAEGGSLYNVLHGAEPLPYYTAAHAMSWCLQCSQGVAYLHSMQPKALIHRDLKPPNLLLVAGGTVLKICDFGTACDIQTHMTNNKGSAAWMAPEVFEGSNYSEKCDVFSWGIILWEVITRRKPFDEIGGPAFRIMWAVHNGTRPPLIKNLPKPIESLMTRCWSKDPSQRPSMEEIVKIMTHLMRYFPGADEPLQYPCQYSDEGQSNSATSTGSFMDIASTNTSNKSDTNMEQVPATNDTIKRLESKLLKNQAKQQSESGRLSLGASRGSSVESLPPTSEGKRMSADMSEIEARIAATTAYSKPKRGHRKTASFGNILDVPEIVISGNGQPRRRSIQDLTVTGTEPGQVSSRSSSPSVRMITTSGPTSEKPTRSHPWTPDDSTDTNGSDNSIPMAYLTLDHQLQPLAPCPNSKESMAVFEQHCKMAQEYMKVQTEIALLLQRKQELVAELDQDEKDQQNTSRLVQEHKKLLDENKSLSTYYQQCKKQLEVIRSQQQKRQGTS
Sequence of Dual specificity mitogen-activated protein kinase kinase 1 (Homo sapiens) (Q02750 whole entry): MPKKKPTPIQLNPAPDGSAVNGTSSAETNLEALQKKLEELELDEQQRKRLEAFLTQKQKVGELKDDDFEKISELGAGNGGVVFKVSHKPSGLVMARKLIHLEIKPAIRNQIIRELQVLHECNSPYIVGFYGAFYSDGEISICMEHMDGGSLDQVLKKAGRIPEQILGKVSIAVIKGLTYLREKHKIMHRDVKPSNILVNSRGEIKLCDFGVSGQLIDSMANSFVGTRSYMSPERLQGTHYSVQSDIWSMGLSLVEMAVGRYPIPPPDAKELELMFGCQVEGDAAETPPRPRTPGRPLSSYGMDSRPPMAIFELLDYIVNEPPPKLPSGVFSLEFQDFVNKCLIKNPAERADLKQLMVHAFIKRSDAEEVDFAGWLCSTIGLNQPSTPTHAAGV

Row | inhibition [1] [%] | inhibition [2] [%] | inhibition [3] [%] | inhibition [4] [%] | inhibition [5] [%] | IC50 [6] [nM] | IC50 [7] [nM] | inhibition [8] [%] | inhibition [9] [%] | inhibition (Homo sapiens) [%] | inhibition [10] [%] | inhibition [11] [%] | inhibition [12] [%] | inhibition [13] [%] | inhibition [14] [%] | Compound
1 | > 80 | > 80 | > 80 | > 80 | > 80 | 13 | 420 | > 80 | > 80 | > 80 | > 80 | > 80 | – | – | – | c1ccc2c(Nc3cc(C4CCC4)[nH]n3)nc(Nc3ccc4[nH]cnc4c3)nc2c1
2 | – | – | – | – | – | 360 | 710 | – | – | – | – | – | > 80 | > 80 | > 80 | NCCCNc1nc(Nc2cccc(NC(=O)N3CCCC3)c2)ncc1I
